Published values gathered from unrelated publications.
Lines come from different studies, so protocols differ.
Organism: Hepatitis C virus
Effect on: viral replication
Action: inhibitor

| Compound | method | cells | strain | time | notes | EC50 [µM] |
| --- | --- | --- | --- | --- | --- | --- |
| CCC(=O)Nc1cc(C(=O)Nc2ccc(CN3CCN(C)CC3)c(C(F)(F)F)c2)ccc1OC | qPCR | Huh7.5 | GETYPE2A | 72 h |  | < 1.5 |
| COC(=O)N[C@H](C(=O)N1CCC[C@H]1c1ncc(-c2ccc(-c3ccc(-c4cnc([C@@H]5CCCN5C(=O)[C@@H](NC(=O)OC)C(C)C)[nH]4)cc3)cc2)[nH]1)C(C)C |  |  | GETYPE2A |  | replicon | 0.000103 |
| CC(C)(CO)C(=O)SCCOP(=O)(NCc1ccccc1)OC[C@H]1O[C@@H](n2cnc3c(=O)[nH]c(N)nc32)[C@](C)(O)[C@@H]1O (mixture of isomers) |  | Huh-7 | GETYPE1 |  | replicon | 0.3 |
| O=C1OC[C@H]2OC(O)[C@H](O)[C@@H](O)[C@@H]2OC(=O)c2cc(O)c(O)c(O)c2-c2c(O)c(O)c3oc(=O)c4c(c(O)c(O)c5oc(=O)c2c3c54)-c2c1cc(O)c(O)c2O (mixture of isomers) |  | Huh-7 | GETYPE2A | 48 h | replicon | > 150 |
| CC(C)(C)OC(=O)N[C@H]1CCCCC/C=C\[C@@H]2C[C@@]2(C(=O)NS(=O)(=O)C2CC2)NC(=O)[C@@H]2C[C@@H](OC(=O)N3Cc4cccc(F)c4C3)CN2C1=O |  | Huh-7 | GETYPE1A GETYPE1B | 96 h | replicon | 0.00057 |
| C=C1/C(=C\C=C2/CCC[C@]3(C)[C@@H]([C@H](C)CCCC(C)(C)O)CC[C@@H]23)C[C@@H](O)C[C@@H]1O | luciferase |  | GETYPE2A | 72 h | replicon | 5.43 |
| COc1nc(N)nc2c1ncn2[C@@H]1O[C@H](COP(=O)(N[C@@H](C)C(=O)OCC(C)(C)C)Oc2cccc3ccccc23)[C@@H](O)[C@@]1(C)O (stereo partly drawn) |  |  | GETYPE1A | 96 h | replicon | 0.0014 |
| C=C1CC[C@H](O)C/C1=C/C=C1\CCC[C@]2(C)[C@@H]([C@H](C)/C=C/[C@H](C)C(C)C)CC[C@@H]12 | luciferase | BM4-5 | GETYPE1B | 72 h | replicon | 12.8 |
| O=c1oc2c(O)c(O)cc3c(=O)oc4c(O)c(O)cc1c4c23 |  | Huh-7 | GETYPE2A | 48 h | replicon | ~60 |
| C[C@H](NC(=O)OCc1ccccc1)C(=O)Nc1ccc(C2S/C(=N\c3cccc(F)c3)N(Cc3ccco3)C2=O)cc1 (stereo partly drawn) |  | Huh-7 | GETYPE1B |  | replicon | 0.57 |
| CN1CCN(C(c2ccccc2)c2ccc(Cl)cc2)CC1 (racemic) |  | Huh-7.5.1 | GETYPE2A | 48 h | replicon | 0.044 |
| CCC(CC)COC(=O)[C@H](C)N[P@](=O)(OC[C@H]1O[C@@](C#N)(c2ccc3c(N)ncnn23)[C@H](O)[C@@H]1O)Oc1ccccc1 |  | Huh7.5 | GETYPE3 GETYPE3A |  | replicon | 0.19 |
